Assay results published in ChEMBL document CHEMBL4673214, “Synthesis and antibacterial bioactivities of cationic deacetyl linezolid amphiphiles” (Eur J Med Chem, 2018).
≈ marks a conversion by molar mass, not a printed value. Calls of active or inactive are those of the source. The calls are words filed in the database; no cut-off is given here.

Key:
Staphylococcus aureus [1] = assay: Antibacterial activity against Staphylococcus aureus ATCC 29213 assessed as reduction in bacterial growth incubated for 16 to 20 hrs by CLSI-based broth microdilution method; format: functional; conditions: time 16-20 hrs
Procedure, shortened: (§1)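 Broth microdilution following CLSI, in cation-adjusted Mueller-Hinton broth. Inoculum from a 4-6 h culture (~10^8 CFU/mL), diluted to ~10^6 CFU/mL. Water stocks were serially diluted in MHB (256 to 0.5 µg/mL) and mixed 1:1 with the inoculum. Plates ran 16-20 h at 37 °C. MIC was read visually. Each concentration was tested in duplicate, and the experiment was repeated at least twice.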

Staphylococcus aureus [2] = assay: Resistance ratio of compound MIC for Staphylococcus aureus ATCC 29213 after 20 passages to compound MIC for Staphylococcus aureus ATCC 29213 after 16 to 20 hrs by CLSI-based broth microdilution method; format: functional
Procedure, shortened: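 Serial passaging: after each 24 h MIC assay, cells grown at 1/2 MIC were transferred and the MIC assayed again, for 20 passages. Done with S. aureus, E. coli and MRSA. MIC plotted against days of passage. Experiment repeated twice.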

Escherichia coli [3] = assay: Bactericidal activity against early exponential phase of Escherichia coli ATCC 25922 at 6X MIC measured after 6 hrs by time-kill kinetic assay; format: functional, organism-based
Procedure, shortened: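 An overnight culture was diluted 1:10,000 in MHB and shaken at 225 rpm and 37 °C for 2 h (early exponential phase), then exposed to compound. Samples taken at intervals were centrifuged, resuspended in PBS, plated as tenfold dilutions on MHA and incubated overnight at 37 °C. CFU/mL were counted. Biological replicates were run.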

Escherichia coli [4] = assay: Antibiofilm activity against 24 hrs preformed biofilm of Escherichia coli ATCC 25922 assessed as eradication of preformed biofilm incubated for 24 hrs by crystal violet staining assay; format: functional
Enterobacteriaceae [5] = assay: Antibacterial activity against NDM1 producing carbapenem-resistant Enterobacteriaceae clinical isolate 7 assessed as reduction in bacterial growth incubated for 16 to 20 hrs by CLSI-based broth microdilution method; format: functional; conditions: time 16-20 hrs
Procedure, shortened: (§2)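 Clinical isolates tested by broth microdilution in cation-adjusted Mueller-Hinton broth. Cultures grown 4-6 h (~10^8 CFU/mL) were diluted to ~10^6 CFU/mL and mixed 1:1 with compound serial dilutions made from 256 down to 0.5 µg/mL (pre-mixing). Plates held at 37 °C for 16-20 h, then read for growth. Each concentration run in duplicate, whole experiment at least twice.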

Klebsiella pneumoniae [6] = assay: Antibacterial activity against carbapenem-resistant Klebsiella pneumoniae clinical isolate 8 assessed as reduction in bacterial growth incubated for 16 to 20 hrs by CLSI-based broth microdilution method; format: functional; conditions: time 16-20 hrs; procedure, shortened: as §2
Klebsiella pneumoniae [7] = assay: Antibacterial activity against carbapenem-resistant Klebsiella pneumoniae clinical isolate 1 assessed as reduction in bacterial growth incubated for 16 to 20 hrs by CLSI-based broth microdilution method; format: functional; conditions: time 16-20 hrs; procedure, shortened: as §2
Cell membrane [8] = assay: Induction of cytoplasmic membrane depolarization in Escherichia coli ATCC 25922 at 20 ug/ml measured for 12 mins by DiSC35 dye-based fluorescence assay; format: subcellular; conditions: dose 20.0 µg/ml
Procedure, shortened: (§3)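 Mid-log bacteria were washed and resuspended at ~10^8 CFU/mL: S. aureus in PBS, E. coli in 5 mM HEPES/5 mM glucose/100 mM KCl (1:1:1). Cells were loaded with diSC35 (10 µM stock) for 30 min (S. aureus) or 40 min (E. coli, plus EDTA). Fluorescence (ex 622/em 670 nm) was read for an 8 min baseline, then every 2 min for 12 min after compound at 20 µg/mL final. Water served as control.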

Escherichia coli [9] = assay: Antibacterial activity against Escherichia coli ATCC 25922 assessed as reduction in bacterial growth incubated 16 to 20 hrs by CLSI-based broth microdilution method; format: functional; conditions: time 16-20 hrs; procedure, shortened: as §1
Escherichia coli [10] = assay: Antibiofilm activity against Escherichia coli ATCC 25922 assessed as inhibition of biofilm formation incubated for 24 hrs by crystal violet staining assay; format: functional
Procedure, shortened: (§4)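 Twofold serial dilutions in MHB received 1:1000-diluted exponential-phase bacteria and were incubated 24 h at 37 °C. Wells were rinsed, stained with 0.1% crystal violet for 10 min and dissolved in ethanol, and OD540 was read. MBIC80 was the concentration inhibiting 80% of biofilm formation versus untreated wells, taken from dose-response curves.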

Enterobacteriaceae [11] = assay: Antibacterial activity against NDM1 producing carbapenem-resistant Enterobacteriaceae clinical isolate 4 assessed as reduction in bacterial growth incubated for 16 to 20 hrs by CLSI-based broth microdilution method; format: functional; conditions: time 16-20 hrs; procedure, shortened: as §2
Enterobacteriaceae [12] = assay: Antibacterial activity against NDM1 producing carbapenem-resistant Enterobacteriaceae clinical isolate 8 assessed as reduction in bacterial growth incubated for 16 to 20 hrs by CLSI-based broth microdilution method; format: functional; conditions: time 16-20 hrs; procedure, shortened: as §2
Enterobacteriaceae [13] = assay: Antibacterial activity against NDM1 producing carbapenem-resistant Enterobacteriaceae clinical isolate 5 assessed as reduction in bacterial growth incubated for 16 to 20 hrs by CLSI-based broth microdilution method; format: functional; conditions: time 16-20 hrs; procedure, shortened: as §2
Klebsiella pneumoniae [14] = assay: Antibacterial activity against carbapenem-resistant Klebsiella pneumoniae clinical isolate 7 assessed as reduction in bacterial growth incubated for 16 to 20 hrs by CLSI-based broth microdilution method; format: functional; conditions: time 16-20 hrs; procedure, shortened: as §2
Enterobacteriaceae [15] = assay: Antibacterial activity against NDM1 producing carbapenem-resistant Enterobacteriaceae clinical isolate 6 assessed as reduction in bacterial growth incubated for 16 to 20 hrs by CLSI-based broth microdilution method; format: functional; conditions: time 16-20 hrs; procedure, shortened: as §2
Klebsiella pneumoniae [16] = assay: Antibacterial activity against carbapenem-resistant Klebsiella pneumoniae clinical isolate 4 assessed as reduction in bacterial growth incubated for 16 to 20 hrs by CLSI-based broth microdilution method; format: functional; conditions: time 16-20 hrs; procedure, shortened: as §2
Enterobacteriaceae [17] = assay: Antibacterial activity against NDM1 producing carbapenem-resistant Enterobacteriaceae clinical isolate 10 assessed as reduction in bacterial growth incubated for 16 to 20 hrs by CLSI-based broth microdilution method; format: functional; conditions: time 16-20 hrs; procedure, shortened: as §2
Enterobacteriaceae [18] = assay: Antibacterial activity against NDM1 producing carbapenem-resistant Enterobacteriaceae clinical isolate 1 assessed as reduction in bacterial growth incubated for 16 to 20 hrs by CLSI-based broth microdilution method; format: functional; conditions: time 16-20 hrs; procedure, shortened: as §2
Cell membrane [19] = assay: Induction of cytoplasmic membrane depolarization in Staphylococcus aureus ATCC 29213 at 20 ug/ml measured for 12 mins by DiSC35 dye-based fluorescence assay; format: subcellular; conditions: dose 20.0 µg/ml; procedure, shortened: as §3
Klebsiella pneumoniae [20] = assay: Antibacterial activity against carbapenem-resistant Klebsiella pneumoniae clinical isolate 2 assessed as reduction in bacterial growth incubated for 16 to 20 hrs by CLSI-based broth microdilution method; format: functional; conditions: time 16-20 hrs; procedure, shortened: as §2
[21] = Hemolytic activity in sheep RBC incubated for 1 hr; format: ADME, cell-based, Ovis aries, Erythrocyte; conditions: sheep red blood cells (erythrocytes)
Procedure, shortened: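 Sheep RBCs were resuspended at 5% in PBS and mixed 3:1 with serial dilutions (2560 to 5 µg/mL, pre-mixing levels), then incubated 1 h at 37 °C. After centrifugation, supernatant A540 was read. Hemolysis % was calculated as (A−A0)/(Atotal−A0)×100, with untreated RBCs as 0% and 0.1% Triton X-100 as total lysis.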

Klebsiella pneumoniae [22] = assay: Antibacterial activity against carbapenem-resistant Klebsiella pneumoniae clinical isolate 9 assessed as reduction in bacterial growth incubated for 16 to 20 hrs by CLSI-based broth microdilution method; format: functional; conditions: time 16-20 hrs; procedure, shortened: as §2
Enterobacteriaceae [23] = assay: Antibacterial activity against NDM1 producing carbapenem-resistant Enterobacteriaceae clinical isolate 2 assessed as reduction in bacterial growth incubated for 16 to 20 hrs by CLSI-based broth microdilution method; format: functional; conditions: time 16-20 hrs; procedure, shortened: as §2
Cell membrane [24] = assay: Induction of inner membrane permeabilization in Staphylococcus aureus ATCC 29213 at 20 ug/ml measured for 12 mins by propidium iodide staining based fluorescence microscopic analysis; conditions: dose 20.0 µg/ml
Procedure, shortened: (§5)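 Mid-log bacteria were washed and resuspended at ~10^8 CFU/mL and preincubated with propidium iodide (10 µM stock) for 30 min (S. aureus) or 40 min (E. coli). Fluorescence (ex 535/em 617 nm) was read on a plate for an 8 min baseline, then every 2 min for 12 min after compound at 20 µg/mL final. Water served as control.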

Enterobacteriaceae [25] = assay: Antibacterial activity against NDM1 producing carbapenem-resistant Enterobacteriaceae clinical isolate 9 assessed as reduction in bacterial growth incubated for 16 to 20 hrs by CLSI-based broth microdilution method; format: functional; conditions: time 16-20 hrs; procedure, shortened: as §2
Klebsiella pneumoniae [26] = assay: Antibacterial activity against carbapenem-resistant Klebsiella pneumoniae clinical isolate 3 assessed as reduction in bacterial growth incubated for 16 to 20 hrs by CLSI-based broth microdilution method; format: functional; conditions: time 16-20 hrs; procedure, shortened: as §2
Klebsiella pneumoniae [27] = assay: Antibacterial activity against carbapenem-resistant Klebsiella pneumoniae clinical isolate 10 assessed as reduction in bacterial growth incubated for 16 to 20 hrs by CLSI-based broth microdilution method; format: functional; conditions: time 16-20 hrs; procedure, shortened: as §2
Klebsiella pneumoniae [28] = assay: Antibacterial activity against carbapenem-resistant Klebsiella pneumoniae clinical isolate 6 assessed as reduction in bacterial growth incubated for 16 to 20 hrs by CLSI-based broth microdilution method; format: functional; conditions: time 16-20 hrs; procedure, shortened: as §2
Enterobacteriaceae [29] = assay: Antibacterial activity against NDM1 producing carbapenem-resistant Enterobacteriaceae clinical isolate 3 assessed as reduction in bacterial growth incubated for 16 to 20 hrs by CLSI-based broth microdilution method; format: functional; conditions: time 16-20 hrs; procedure, shortened: as §2
Staphylococcus aureus [30] = assay: Antibiofilm activity against 24 hrs preformed biofilm of Staphylococcus aureus ATCC 29213 assessed as eradication of preformed biofilm incubated for 24 hrs by crystal violet staining assay; format: functional
Klebsiella pneumoniae [31] = assay: Antibacterial activity against carbapenem-resistant Klebsiella pneumoniae clinical isolate 5 assessed as reduction in bacterial growth incubated for 16 to 20 hrs by CLSI-based broth microdilution method; format: functional; conditions: time 16-20 hrs; procedure, shortened: as §2
Salmonella enterica = assay: Antibacterial activity against Salmonella enterica ATCC 8387 assessed as reduction in bacterial growth incubated for 16 to 20 hrs by CLSI-based broth microdilution method; format: functional; conditions: time 16-20 hrs; procedure, shortened: as §1
Cell membrane [32] = assay: Induction of outer membrane permeabilization in Escherichia coli ATCC 25922 at 20 ug/ml measured for 12 mins by NPN dye based fluorescence assay; conditions: dose 20.0 µg/ml
Procedure, shortened: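 Mid-log E. coli in HEPES/glucose/KCl at ~10^8 CFU/mL was preincubated 40 min with N-phenylnaphthylamine (10 µM stock). Fluorescence (ex 350/em 420 nm) was read for an 8 min baseline, then every 2 min for 12 min after compound at 20 µg/mL final. Water served as control.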

Staphylococcus aureus [33] = assay: Antibiofilm activity against Staphylococcus aureus ATCC 29213 assessed as inhibition of biofilm formation incubated for 24 hrs by crystal violet staining assay; format: functional; procedure, shortened: as §4
Cell membrane [34] = assay: Induction of inner membrane permeabilization in Escherichia coli ATCC 25922 at 20 ug/ml measured for 12 mins by propidium iodide staining based fluorescence microscopic analysis; conditions: dose 20.0 µg/ml; procedure, shortened: as §5

SMILES: CCn1cc(C(=O)O)c(=O)c2cc(F)c(N3CCNCC3)cc21 [NORFLOXACIN]
- MIC (Staphylococcus aureus [1]): 1 µg/mL (≈ 3.13 µM)
- Ratio (Staphylococcus aureus [2]): 256

SMILES: CO[C@@]1(NC(=O)[C@H](C(=O)O)c2ccc(O)cc2)C(=O)N2C(C(=O)O)=C(CSc3nnnn3C)CO[C@@H]21
- Activity (Escherichia coli [3]): inactive

SMILES: CC(=O)NC[C@H]1CN(c2ccc(N3CCOCC3)c(F)c2)C(=O)O1 [LINEZOLID]
- MBEC (Escherichia coli [4]): >128 µg/mL
- MBEC80 (Escherichia coli [4]): >128 µg/mL
- MBEC90 (Escherichia coli [4]): >128 µg/mL
- MIC (Enterobacteriaceae [5]): > 64 µg/mL
- MIC (Klebsiella pneumoniae [6]): > 64 µg/mL
- MIC (Klebsiella pneumoniae [7]): > 64 µg/mL
- Activity (Cell membrane [8]): inactive
- MIC (Escherichia coli [9]): > 64 µg/mL
- MBIC80 (Escherichia coli [10]): >128 µg/mL
- MBIC90 (Escherichia coli [10]): >128 µg/mL
- MIC (Enterobacteriaceae [11]): > 64 µg/mL
- MIC (Enterobacteriaceae [12]): > 64 µg/mL
- MIC (Enterobacteriaceae [13]): > 64 µg/mL
- MIC (Klebsiella pneumoniae [14]): > 64 µg/mL
- MIC (Enterobacteriaceae [15]): > 64 µg/mL
- MIC (Klebsiella pneumoniae [16]): > 64 µg/mL
- MIC (Enterobacteriaceae [17]): > 64 µg/mL
- MIC (Enterobacteriaceae [18]): > 64 µg/mL
- Activity (Cell membrane [19]): inactive
- MIC (Klebsiella pneumoniae [20]): > 64 µg/mL
- HC50 at 1 h [21]: 550 µg/mL
- MIC (Klebsiella pneumoniae [22]): > 64 µg/mL
- MIC (Enterobacteriaceae [23]): > 64 µg/mL
- Activity (Cell membrane [24]): inactive
- MIC (Enterobacteriaceae [25]): > 64 µg/mL
- MIC (Klebsiella pneumoniae [26]): > 64 µg/mL
- MIC (Klebsiella pneumoniae [27]): > 64 µg/mL
- MIC (Klebsiella pneumoniae [28]): > 64 µg/mL
- MIC (Enterobacteriaceae [29]): > 64 µg/mL
- MBEC (Staphylococcus aureus [30]): >128 µg/mL
- MBEC80 (Staphylococcus aureus [30]): >128 µg/mL
- MBEC90 (Staphylococcus aureus [30]): >128 µg/mL
- MIC (Klebsiella pneumoniae [31]): > 64 µg/mL
- MIC (Salmonella enterica): > 64 µg/mL
- Activity (Cell membrane [32]): inactive
- MBIC80 (Staphylococcus aureus [33]): 26.8 µg/mL
- MBIC90 (Staphylococcus aureus [33]): 36.1 µg/mL
- Activity (Cell membrane [34]): inactive
